ChEMBL document CHEMBL3526116, “Toxicological evaluation of acyl glucuronides of nonsteroidal anti-inflammatory drugs using human embryonic kidney 293 cells stably expressing human UDP-glucuronosyltransferase and human hepatocytes” (Drug Metab Dispos, 2011)

Key:
[1] = target: T1, UDP-glucuronosyltransferase 1A3 (Homo sapiens, UniProt P35503); experiment: Activity of human UGT1A3 expressed in HEK293 cells assessed as enzyme-mediated diclofenac acyl-beta-D-glucuronide formation at 0.1 mM measured at 24 hrs by LC-MS/MS analysis; type: ADME, cell-based; settings: hek293, 24 h, 100 µM
T1 sequence (P35503 whole entry): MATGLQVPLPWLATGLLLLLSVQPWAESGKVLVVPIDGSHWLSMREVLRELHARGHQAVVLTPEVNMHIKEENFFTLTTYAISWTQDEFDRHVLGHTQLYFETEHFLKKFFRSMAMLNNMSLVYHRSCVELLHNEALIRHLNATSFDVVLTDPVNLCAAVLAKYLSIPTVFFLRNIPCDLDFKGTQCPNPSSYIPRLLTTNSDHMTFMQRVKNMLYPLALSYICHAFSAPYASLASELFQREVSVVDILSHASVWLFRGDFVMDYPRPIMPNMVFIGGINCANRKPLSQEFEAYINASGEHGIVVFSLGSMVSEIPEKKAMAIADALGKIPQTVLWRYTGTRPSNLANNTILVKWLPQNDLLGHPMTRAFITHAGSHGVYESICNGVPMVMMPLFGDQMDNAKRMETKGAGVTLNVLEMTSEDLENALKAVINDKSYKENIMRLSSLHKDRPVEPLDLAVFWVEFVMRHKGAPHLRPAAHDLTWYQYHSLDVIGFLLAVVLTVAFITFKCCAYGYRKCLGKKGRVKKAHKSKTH
In short: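 HEK293 stably expressing human UGT1A3 (G418-selected), 2 x 10^5 cells/well in 1 mL DMEM with 0.5% FBS, exposed immediately to drug for 6, 12 or 24 h; DMSO ≤0.1% final. Cells and medium separated by centrifugation, cell fraction resuspended in PBS; aliquots mixed 1:1 with methanol/acetic acid (100:1), spun, supernatant analysed by LC-MS/MS. Triplicate determinations, mean ± SD.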

[2] = tested on: HEK293; experiment: Cytotoxicity against HEK293 cells expressing UGT1A4 assessed as decrease in cell viability at 0.1 mM by MTT assay; type: ADME, cell-based; settings: human, hek293, 100 µM; TDE = time-dependent effect
[3] = tested on: HEK293; experiment: Cytotoxicity against HEK293 cells expressing UGT1A4 assessed as decrease in cell viability by measuring intracellular ATP content at 0.1 mM by CellTiter-Glo luminescent assay; type: ADME, cell-based; settings: human, hek293, 100 µM; TDE = time-dependent effect
In short: (§1)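 UGT1A3 or UGT1A4 stable HEK293 cells, 2 x 10^4 cells/well in 0.1 mL DMEM with 0.5% FBS, drug for 6, 12 or 24 h. Viability from intracellular ATP via CellTiter-Glo luminescence, expressed as percent of control cells. Mean ± SD of triplicates.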

[4] = tested on: HEK293; experiment: Cytotoxicity against mock transfected HEK293 cells assessed as decrease in cell viability at 0.1 mM […]; type: cell-based; settings: human, hek293, 100 µM; TDE = time-dependent effect
[5] = tested on: HEK293; experiment: Cytotoxicity against mock transfected HEK293 cells assessed as decrease in cell viability by measuring intracellular ATP content at 0.1 mM by CellTiter-Glo luminescent assay; type: cell-based; settings: human, hek293, 100 µM; TDE = time-dependent effect
In short: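 Mock-transfected HEK293 cells seeded at 2 x 10^4 cells/well in DMEM with 0.5% FBS, drug added at once and incubated 6, 12 or 24 h. Viability read either by WST-8 (CCK-8) formazan absorbance at 450 nm or by intracellular ATP luminescence (CellTiter-Glo), as percent of control cells; mean ± SD of triplicates. Final DMSO ≤0.1%.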

[6] = tested on: HEK293; experiment: Cytotoxicity against HEK293 cells expressing UGT assessed as decrease in cell viability at 0.1 mM measured up to 72 hrs by MTT assay; type: ADME, cell-based; settings: human, hek293, 72 h, 100 µM
In short: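 Mock and UGT1A3/UGT1A4 stable HEK293 cells given drug for up to 72 h; viability measured by WST-8-based MTT assay.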

[7] = tested on: Hepatocyte; experiment: Cellular uptake in human hepatocytes at 0.1 mM measured at 6 hrs by LC-MS/MS analysis in presence of acyl glucuronidation inhibitor (-)-borneol; type: ADME, cell-based; settings: 100 µM
In short: (§2)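 Cryopreserved pooled human hepatocytes on collagen-coated wells, 2 × 10^5 cells/well in HCM medium with 0.5% FBS, preincubated 30 min with or without 1 mM (-)-borneol, then drug for 6 h; DMSO ≤0.2% final. Parent drug in cell fraction measured by LC-MS/MS after methanol/acetic acid extraction. Mean ± SD of triplicates.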

[8] = tested on: Hepatocyte; experiment: Cellular uptake in human hepatocytes at 0.1 mM measured at 6 hrs by LC-MS/MS analysis in absence of acyl glucuronidation inhibitor (-)-borneol; type: ADME, cell-based; settings: 100 µM; in short: as §2
[9] = tested on: HEK293; experiment: Genotoxicity in HEK293 cells expressing UGT1A3 assessed as DNA strand breaks at 0.1 mM after 24 hrs by comet assay; type: toxicity, cell-based; settings: human, hek293, 24 h, 100 µM
In short: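 HEK293 cells stably expressing UGT1A3, seeded 24 h before treatment and exposed 24 h in 0.5% FBS DMEM (vehicle 0.1% DMSO). Alkaline comet assay: low-melting agarose embedding, lysis pH 10 for 1 h at 4°C, 30 min unwinding in NaOH/EDTA, electrophoresis 300 mA for 20 min, ethidium bromide stain. Tail extent moment scored on 150-180 cells over more than 3 experiments, median (IQR).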

[10] = target: T2, UDP-glucuronosyltransferase 1A4 (Homo sapiens, UniProt P22310); experiment: Activity of human UGT1A4 expressed in HEK293 cells assessed as enzyme-mediated diclofenac acyl-beta-D-glucuronide formation at 0.1 mM measured at 24 hrs by LC-MS/MS analysis; type: ADME, cell-based; settings: hek293, 24 h, 100 µM
T2 sequence (P22310 whole entry): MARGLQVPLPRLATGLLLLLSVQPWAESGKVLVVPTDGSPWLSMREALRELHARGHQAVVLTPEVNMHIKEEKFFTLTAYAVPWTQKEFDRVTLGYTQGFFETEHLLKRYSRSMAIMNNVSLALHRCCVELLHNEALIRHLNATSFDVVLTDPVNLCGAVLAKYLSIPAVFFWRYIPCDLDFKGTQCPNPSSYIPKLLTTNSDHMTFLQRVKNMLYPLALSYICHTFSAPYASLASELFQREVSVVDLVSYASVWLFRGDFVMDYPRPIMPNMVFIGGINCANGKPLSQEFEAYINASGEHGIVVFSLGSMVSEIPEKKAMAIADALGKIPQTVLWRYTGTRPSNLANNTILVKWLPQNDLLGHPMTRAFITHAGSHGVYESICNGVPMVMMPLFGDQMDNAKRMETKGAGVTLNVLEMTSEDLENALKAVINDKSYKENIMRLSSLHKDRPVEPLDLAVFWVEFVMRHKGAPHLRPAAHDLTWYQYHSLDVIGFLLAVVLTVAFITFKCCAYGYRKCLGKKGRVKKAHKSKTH
In short: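 HEK293 stably expressing human UGT1A4, 2 x 10^5 cells/well in DMEM with 0.5% FBS, drug exposure 6–24 h, DMSO ≤0.1% final. Acyl glucuronide in cell fraction and medium measured by LC-MS/MS after methanol/acetic acid (100:1) precipitation and centrifugation. Triplicate determinations.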

[11] = tested on: HEK293; experiment: Cytotoxicity against HEK293 cells expressing UGT1A3 assessed as decrease in cell viability at 0.1 mM by MTT assay; type: ADME, cell-based; settings: human, hek293, 100 µM; TDE = time-dependent effect
[12] = tested on: HEK293; experiment: Cytotoxicity against HEK293 cells expressing UGT1A3 assessed as decrease in cell viability by measuring intracellular ATP content at 0.1 mM by CellTiter-Glo luminescent assay; type: ADME, cell-based; settings: human, hek293, 100 µM; TDE = time-dependent effect; in short: as §1
[13] = tested on: HEK293; experiment: Cytotoxicity against HEK293 cells expressing UGT assessed as LDH leakage at 0.1 mM after 6 to 24 hrs by spectrophotometric analysis relative to total cell LDH level; type: ADME, cell-based; settings: human, hek293, 100 µM
In short: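 Stable UGT-expressing or mock HEK293 lines in DMEM with 0.5% FBS, 2 x 10^4 cells/well, drug for 6, 12 or 24 h. LDH released into medium read at 490 nm (690 nm reference); percentage calculated against maximum release from control cells lysed with 1% Triton X-100.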

[14] = tested on: HEK293; experiment: Cytotoxicity against HEK293 cells expressing UGT1A3 assessed as decrease in cell viability at 0.1 mM measured at 24 hrs by MTT assay; type: ADME, cell-based; settings: human, hek293, 24 h, 100 µM

SMILES: O=C([O-])Cc1ccccc1Nc1c(Cl)cccc1Cl.[Na+] [DICLOFENAC SODIUM]
- Drug metabolism [1]: metabolite_detected
- Activity [2]: tde
- Activity [3]: tde
- Activity [4]: tde
- Activity [5]: tde
- Activity [6]: Non-toxic
- Drug uptake [7]: Active
- Drug uptake [8]: Active
- Activity [9]: Non-toxic
- Drug metabolism [10]: metabolite_not_detected
- Activity [11]: tde
- Activity [12]: tde
- Activity [13]: < 5.4%
- Activity [14]: Non-toxic
